Source: paper PMC4298701 (Diabetes, 2007)

What was measured:
[1] = target: debranching enzyme (α-1, 6-glucosidase) (Homo sapiens, UniProt P35573); experiment: Debranching enzyme, erythrocyte preparation; assay type: biochemical; details: at a concentration <1 μmol/l; data not shown
[2] = target: T1, sphingomyelinase (Homo sapiens, UniProt P17405); experiment: Sphingomyelinase inhibition; assay type: biochemical; details: at a concentration <1 μmol/l
T1 sequence (P17405 47-631): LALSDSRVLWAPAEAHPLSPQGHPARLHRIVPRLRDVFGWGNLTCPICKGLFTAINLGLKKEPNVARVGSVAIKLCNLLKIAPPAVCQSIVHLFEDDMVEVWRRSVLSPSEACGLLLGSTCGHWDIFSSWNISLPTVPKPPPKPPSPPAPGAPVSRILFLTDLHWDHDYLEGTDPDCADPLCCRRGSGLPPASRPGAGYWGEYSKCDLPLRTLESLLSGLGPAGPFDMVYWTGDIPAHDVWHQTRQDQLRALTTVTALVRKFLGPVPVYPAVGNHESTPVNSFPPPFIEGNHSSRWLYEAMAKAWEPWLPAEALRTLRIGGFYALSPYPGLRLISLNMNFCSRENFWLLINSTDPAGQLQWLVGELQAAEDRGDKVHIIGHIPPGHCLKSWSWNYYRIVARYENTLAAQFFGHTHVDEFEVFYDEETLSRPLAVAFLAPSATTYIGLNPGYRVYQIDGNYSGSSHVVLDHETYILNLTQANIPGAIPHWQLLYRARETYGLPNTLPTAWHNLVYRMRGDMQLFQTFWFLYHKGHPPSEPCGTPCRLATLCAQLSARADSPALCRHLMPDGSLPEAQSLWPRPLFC

[3] = system: ob/ob mice; experiment: Glucose homeostasis, A1C and liver lipids/glycogen in ob/ob mice; assay type: in vivo
Procedure, shortened: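 ob/ob mice (C57Bl/6J background) were fed diet containing test compound at 25 mg·kg−1·day−1, with wild-type mice as reference; A1C was measured after 9 weeks. For oral glucose tolerance, animals were fasted >6 h and gavaged with glucose (1 or 2 g/kg). […] Means ± SE; two-tailed Student's t test.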

[4] = system: C57Bl/6J mice; experiment: Ceramide and glycosphingolipids in liver and muscle of normal C57Bl/6J mice; assay type: in vivo
[5] = target: sucrase (Rattus norvegicus, UniProt P23739); experiment: Sucrase, homogenates of freshly isolated rat intestine; assay type: biochemical; details: read-out: IC50 sucrase; rat intestine homogenate
[6] = Plasma levels, accumulation and metabolism after administration to rodents; assay type: in vivo
[7] = In vitro incubation with microsomes; assay type: in vitro ADME; details: 4 h; not shown
[8] = Plasma levels of AMP-DNM in mice; assay type: in vivo
Procedure, shortened: (§1)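 Plasma test compound was measured by HPLC followed by mass spectrometry, with blood taken by tail vein, retro-orbital or cardiac puncture. Half-life was determined in mice and rats. For plasma concentration, six-week-old C57Bl/6J mice (n = 4) were dosed at 25 mg·kg−1·day−1 for 14 days and sampled during treatment; mean ± SE.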

[9] = system: ZDF rats; experiment: A1C in ZDF rats; assay type: in vivo
[10] = system: glycogen synthase; experiment: Glycogen synthase inhibition; assay type: biochemical; details: at a concentration <1 μmol/l; data not shown
[11] = system: maltase; experiment: Maltase, homogenates of freshly isolated rat intestine; assay type: biochemical; details: read-out: IC50 maltase; rat intestine homogenate
[12] = Plasma levels of AMP-DNM in rats; assay type: in vivo
Procedure, shortened: as §1

[13] = system: rodents; experiment: Tolerability in rodents; assay type: in vivo; details: up to 100 mg · kg−1 · day−1 for 2 months
[14] = target: acid α-glucosidase (Homo sapiens, UniProt P10253); experiment: Acid α-glucosidase inhibition; assay type: biochemical; details: at a concentration <1 μmol/l
[15] = system: ob/ob mice; experiment: Hyperinsulinemic-euglycemic clamp in ob/ob mice; assay type: in vivo; details: 25 mg · kg body wt−1 · day−1, clamp
[16] = system: ZDF rats; experiment: Ceramide and glycosphingolipid levels in liver of ZDF rats; assay type: in vivo; details: mean ± SD
[17] = system: 3T3-L1 adipocytes; experiment: Cell surface expression of GM3; assay type: cell-based; details: 10 μmol/l AMP-DNM, TNF-α 0.6 nmol/l, 24 h
Procedure, shortened: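 Fully differentiated 3T3-L1 adipocytes were serum-deprived in DMEM plus 1% BSA and treated for 24 h with vehicle, test compound (10 μmol/l) and/or TNF-α (0.6 nmol/l). Basal cells (no insulin) were stained with monoclonal anti-GM3 and FITC- or Alexa 488-conjugated secondary antibody, then read by flow cytometry as % viable cells GM3-positive. Means ± SE of four independent experiments.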

[18] = system: endoplasmic reticulum–trimming α-glucosidases; experiment: ER-trimming α-glucosidases inhibition; assay type: biochemical; details: at a concentration <1 μmol/l
[19] = system: 3T3-L1 adipocytes; experiment: Insulin signaling in TNF-α-treated 3T3-L1 adipocytes; assay type: cell-based; details: 10 μmol/l AMP-DNM, TNF-α 0.6 nmol/l, 24 h
[20] = system: 3T3-L1 adipocytes; experiment: Sphingolipid content of 3T3-L1 adipocytes; assay type: cell-based; details: TNF-α 0.6 nmol/l + AMP-DNM 10 μmol/l, 24 h, mean ± SE
[21] = system: ob/ob mice; experiment: Ceramide and glucosylceramide in liver and muscle of ob/ob mice; assay type: in vivo
[22] = system: C57Bl/6J mice fed a high-fat diet; experiment: Glucose homeostasis in high-fat diet-induced glucose-intolerant C57Bl/6J mice; assay type: in vivo; details: high-fat diet C57Bl/6J mice, 2 weeks, ± SD
Procedure, shortened: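 C57Bl/6J mice were made glucose-intolerant by 4 weeks on a high-fat diet (16.4% protein, 25.5% carbohydrate, 58.0% fat). They then received test compound by daily oral gavage at 0, 5 or 25 mg·kg−1·day−1 for 2 weeks, n = 8 per group. Fasted blood glucose was measured; means ± SD.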

[23] = ob/ob mice, 25 mg · kg body wt−1 · day−1
[24] = C57Bl/6J mice, 25 mg · kg−1 · day−1, 14 days
[25] = normal C57Bl/6J mice, 25 mg AMP-DNM/kg, 2 weeks, mean ± SD
[26] = oral administration of 25 mg/kg body wt
[27] = with insulin (100 nmol/l, 5 min)
[28] = 25 mg AMP-DNM/kg, 2 weeks, mean ± SD

sucrase, sequence (P23739 1014-1841 limits assumed): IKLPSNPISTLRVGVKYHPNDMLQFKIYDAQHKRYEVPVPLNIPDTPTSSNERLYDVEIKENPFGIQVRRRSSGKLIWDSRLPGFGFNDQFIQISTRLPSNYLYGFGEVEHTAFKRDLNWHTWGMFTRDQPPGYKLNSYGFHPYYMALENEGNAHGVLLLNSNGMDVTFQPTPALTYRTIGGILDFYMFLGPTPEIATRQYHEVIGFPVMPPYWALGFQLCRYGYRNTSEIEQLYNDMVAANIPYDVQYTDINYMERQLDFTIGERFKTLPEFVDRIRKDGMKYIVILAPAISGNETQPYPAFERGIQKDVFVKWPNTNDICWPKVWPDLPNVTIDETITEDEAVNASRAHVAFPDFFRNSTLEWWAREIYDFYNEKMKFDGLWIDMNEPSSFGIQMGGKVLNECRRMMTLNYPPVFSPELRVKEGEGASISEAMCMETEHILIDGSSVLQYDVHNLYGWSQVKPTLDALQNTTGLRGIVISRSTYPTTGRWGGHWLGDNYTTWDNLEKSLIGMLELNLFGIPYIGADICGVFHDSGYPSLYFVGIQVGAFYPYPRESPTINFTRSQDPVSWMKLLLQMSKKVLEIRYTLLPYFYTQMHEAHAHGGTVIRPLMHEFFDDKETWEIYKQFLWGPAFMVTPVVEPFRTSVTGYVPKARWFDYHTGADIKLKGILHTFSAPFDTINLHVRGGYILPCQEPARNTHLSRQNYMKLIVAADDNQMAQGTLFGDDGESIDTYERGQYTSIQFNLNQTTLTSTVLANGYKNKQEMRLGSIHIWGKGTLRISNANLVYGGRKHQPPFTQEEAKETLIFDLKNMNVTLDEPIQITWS
sucrase, sequence (P23739 1-1013 partner limits assumed): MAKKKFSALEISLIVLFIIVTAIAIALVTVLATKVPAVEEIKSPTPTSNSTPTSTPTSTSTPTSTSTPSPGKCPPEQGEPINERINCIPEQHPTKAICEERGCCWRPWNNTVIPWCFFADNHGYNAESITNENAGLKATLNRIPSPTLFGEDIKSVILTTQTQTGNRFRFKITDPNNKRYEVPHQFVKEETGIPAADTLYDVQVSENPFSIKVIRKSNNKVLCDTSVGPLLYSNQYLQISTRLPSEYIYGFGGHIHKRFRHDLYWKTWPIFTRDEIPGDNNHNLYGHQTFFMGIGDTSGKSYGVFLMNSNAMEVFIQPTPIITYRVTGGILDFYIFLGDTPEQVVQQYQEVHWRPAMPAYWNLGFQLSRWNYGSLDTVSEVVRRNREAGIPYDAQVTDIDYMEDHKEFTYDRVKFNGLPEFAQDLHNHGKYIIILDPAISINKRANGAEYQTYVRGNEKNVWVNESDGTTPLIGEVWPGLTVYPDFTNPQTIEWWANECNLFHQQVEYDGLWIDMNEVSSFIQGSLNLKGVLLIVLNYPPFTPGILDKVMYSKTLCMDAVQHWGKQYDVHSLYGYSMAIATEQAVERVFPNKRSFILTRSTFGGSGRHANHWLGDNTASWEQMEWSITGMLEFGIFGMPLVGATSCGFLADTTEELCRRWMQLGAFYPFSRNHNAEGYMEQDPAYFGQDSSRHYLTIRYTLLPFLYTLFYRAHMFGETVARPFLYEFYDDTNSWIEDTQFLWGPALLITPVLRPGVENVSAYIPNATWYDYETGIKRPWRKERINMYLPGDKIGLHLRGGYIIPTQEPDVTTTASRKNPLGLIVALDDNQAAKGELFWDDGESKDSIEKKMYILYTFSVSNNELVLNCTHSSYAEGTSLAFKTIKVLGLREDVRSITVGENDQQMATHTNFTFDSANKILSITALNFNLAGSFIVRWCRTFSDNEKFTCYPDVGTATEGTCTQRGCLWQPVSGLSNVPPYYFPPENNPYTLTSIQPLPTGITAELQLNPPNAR
debranching enzyme (α-1, 6-glucosidase), sequence (P35573 whole entry): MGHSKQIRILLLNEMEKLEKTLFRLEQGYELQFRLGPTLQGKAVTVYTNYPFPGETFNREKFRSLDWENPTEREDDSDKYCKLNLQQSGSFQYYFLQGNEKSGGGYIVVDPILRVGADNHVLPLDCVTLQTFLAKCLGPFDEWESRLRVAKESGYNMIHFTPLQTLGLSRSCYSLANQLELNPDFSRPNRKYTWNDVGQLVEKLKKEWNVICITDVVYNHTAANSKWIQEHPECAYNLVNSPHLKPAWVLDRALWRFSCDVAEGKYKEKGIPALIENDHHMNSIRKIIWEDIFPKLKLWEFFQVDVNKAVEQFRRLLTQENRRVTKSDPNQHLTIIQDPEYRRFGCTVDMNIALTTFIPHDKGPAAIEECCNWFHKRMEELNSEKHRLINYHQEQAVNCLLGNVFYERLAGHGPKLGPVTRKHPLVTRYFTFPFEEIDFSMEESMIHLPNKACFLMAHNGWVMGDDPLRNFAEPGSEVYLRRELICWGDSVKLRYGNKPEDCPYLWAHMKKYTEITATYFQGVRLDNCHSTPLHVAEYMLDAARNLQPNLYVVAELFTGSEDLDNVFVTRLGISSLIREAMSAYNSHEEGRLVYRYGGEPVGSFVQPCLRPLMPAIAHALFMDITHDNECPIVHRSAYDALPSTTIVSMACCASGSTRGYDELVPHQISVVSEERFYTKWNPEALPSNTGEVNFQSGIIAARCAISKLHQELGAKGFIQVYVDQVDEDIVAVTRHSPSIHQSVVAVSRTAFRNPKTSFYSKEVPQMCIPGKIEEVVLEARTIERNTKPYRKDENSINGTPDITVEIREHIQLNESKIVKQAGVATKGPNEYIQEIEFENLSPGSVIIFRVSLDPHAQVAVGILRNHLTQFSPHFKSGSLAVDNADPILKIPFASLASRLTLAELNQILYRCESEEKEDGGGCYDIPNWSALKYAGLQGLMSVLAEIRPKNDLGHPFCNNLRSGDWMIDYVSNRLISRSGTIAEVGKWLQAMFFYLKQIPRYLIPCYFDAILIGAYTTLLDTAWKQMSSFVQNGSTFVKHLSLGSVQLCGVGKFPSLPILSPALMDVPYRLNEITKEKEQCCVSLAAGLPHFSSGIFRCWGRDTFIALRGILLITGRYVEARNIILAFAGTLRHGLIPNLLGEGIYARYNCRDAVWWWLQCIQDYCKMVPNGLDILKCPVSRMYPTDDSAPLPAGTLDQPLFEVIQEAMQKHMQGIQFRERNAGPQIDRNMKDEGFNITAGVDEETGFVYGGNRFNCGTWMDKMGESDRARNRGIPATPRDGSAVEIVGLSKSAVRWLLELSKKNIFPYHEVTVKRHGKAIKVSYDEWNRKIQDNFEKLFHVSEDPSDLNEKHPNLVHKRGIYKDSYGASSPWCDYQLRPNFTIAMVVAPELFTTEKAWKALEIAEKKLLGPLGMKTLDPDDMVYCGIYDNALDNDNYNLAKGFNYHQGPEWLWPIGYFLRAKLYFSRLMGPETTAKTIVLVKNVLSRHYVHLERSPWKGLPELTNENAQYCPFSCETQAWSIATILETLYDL

OC[C@@H]1[C@@H](O)[C@H](O)[C@@H](O)CN1CCCCCOCC12CC3CC(CC(C3)C1)C2 [AMP-DNM, N-(5′-adamantane-1′-yl-methoxy)-pentyl-1-deoxynojirimycin]
effect on cytosolic debranching enzyme [1]: unaffected | inhibition of sphingomyelinase activity [2]: no significant inhibition | triglyceride concentration in liver ([3]; AMP-DNM-fed ob/ob mice): 80 ± 11 nmol/mg liver | blood glucose concentrations [3, 23]: pronounced reduction | effect on body weight or food intake [3, 23]: no significant effect | A1C concentration ([3]; ob/ob mice, 25 mg · kg body wt−1 · day−1 for 9 weeks): 4.82 ± 0.85% | AUC of blood glucose concentrations, oral glucose tolerance test ([3]; ob/ob mice, 25 mg/kg for 8 days, glucose 1 g/kg body wt, ± SD): 13.21 ± 1.43 arbitrary units per minute | reduction of ganglioside GM3 in liver [4, 24]: 28 ± 6% | reduction of liver glucosylceramide [4, 24]: 41 ± 5% | Cer, liver [4, 25]: 10.31 ± 0.96 nmol/mg protein | Cer, muscle [4, 25]: 1.47 ± 0.22 nmol/mg protein | GlcCer, liver [4, 25]: 1.24 ± 0.09 nmol/mg protein | GlcCer, muscle [4, 25]: 0.89 ± 0.22 nmol/mg protein | IC50 [5]: 4.5 µM | accumulation with daily exposure ([6]; daily exposure over 28 days): does not accumulate | in vivo metabolism (mass spectrometric analysis of urine and plasma) ([6]; in vivo): No significant in vivo metabolism | maximal plasma concentration [6, 26]: 5 µmol/L | time of maximal plasma concentration [6, 26]: 30 min | recovered after in vitro incubation with microsomes [7]: More than 90% | plasma concentration of AMP-DNM ([8]; C57Bl/6J mice, 25 mg · kg body wt−1 · day−1 for 14 days, mean ± SE): 108 ± 6 nM | plasma half-life ([8]; mice): ~ 3.1 h | A1C ([9]; 25 mg · kg−1 · day−1, 9 weeks): 6.31 ± 0.68% | A1C ([9]; 60 mg · kg body wt−1 · day−1, 10 weeks, separate experiment): 5.4 ± 0.4% | effect on glycogen synthase [10]: unaffected | IC50 [11]: 18 µM | plasma half-life [12]: ~4.2 h | overt toxicity [13]: did not result in any overt toxicity | inhibition of acid α-glucosidase activity [14]: no significant inhibition | decrease in hepatic glucose production (Ra) [15]: ~ 26% | increase in glucose disposal (Rd) [15]: ~ 29% | whole-body insulin sensitivity [15]: marked improvement | Liver Ceramide ([16]; 5 mg · kg−1 · day−1, 10 weeks): 416 ± 24 nmol/g wet wt | Liver GDA1 ([16]; 5 mg · kg−1 · day−1, 10 weeks): 15.5 ± 1.7 nmol/g wet wt | Liver GM1 ([16]; 5 mg · kg−1 · day−1, 10 weeks): 11.4 ± 2.2 nmol/g wet wt | Liver GM2 ([16]; 5 mg · kg−1 · day−1, 10 weeks): 5.9 ± 0.9 nmol/g wet wt | Liver GM3 ([16]; 5 mg · kg−1 · day−1, 10 weeks): 21.3 ± 2.9 nmol/g wet wt | Liver Glucosylceramide ([16]; 5 mg · kg−1 · day−1, 10 weeks): 53.4 ± 5.7 nmol/g wet wt | Liver Ceramide ([16]; 25 mg · kg−1 · day−1, 10 weeks): 451 ± 37 nmol/g wet wt | Liver GDA1 ([16]; 25 mg · kg−1 · day−1, 10 weeks): 7.9 ± 0.9 nmol/g wet wt | Liver GM1 ([16]; 25 mg · kg−1 · day−1, 10 weeks): 5.6 ± 1.1 nmol/g wet wt | Liver GM2 ([16]; 25 mg · kg−1 · day−1, 10 weeks): 4.8 ± 0.8 nmol/g wet wt | Liver GM3 ([16]; 25 mg · kg−1 · day−1, 10 weeks): 17.3 ± 2.7 nmol/g wet wt | Liver Glucosylceramide ([16]; 25 mg · kg−1 · day−1, 10 weeks): 47.4 ± 5.2 nmol/g wet wt | TNF-α-increased cell surface levels of GM3 gangliosides [17]: blocked | inhibition of endoplasmic reticulum–trimming α-glucosidases [18]: no significant inhibition | TNF-α-impaired insulin receptor autophosphorylation, IRS-1 tyrosine phosphorylation and Ser-473 phosphorylation of Akt [19]: significantly ameliorated | Ceramide [20, 27]: 1,241 ± 99 pmol/well | GM3 [20, 27]: 1,988 ± 169 pmol/well | Ceramide ([20]; without insulin): 1,241 ± 88 pmol/well | GM2 ([20]; without insulin): 267 ± 18 pmol/well | GM3 ([20]; without insulin): 2,205 ± 138 pmol/well | Cer, liver [21, 28]: 95.9 ± 11.6 nmol/mg protein | Cer, muscle [21, 28]: 1.29 ± 0.24 nmol/mg protein | GlcCer, liver [21, 28]: 2.24 ± 0.14 nmol/mg protein | GlcCer, muscle [21, 28]: 1.41 ± 0.16 nmol/mg protein | decrease of glucosylceramide content of muscle ([21]; 25 mg · kg−1 · day−1, two weeks): 45 ± 23% | fasting blood glucose ([22]; 5 mg · kg−1 · day−1 oral gavage): 9.46 ± 0.26 mmol/L | fasting blood glucose ([22]; 25 mg · kg−1 · day−1 oral gavage): 7.74 ± 0.40 mmol/L
